For orientation: IC50 means the concentration needed to halve the response being measured. For orientation: fraction unbound means the share of the substance not bound to proteins or other matrix. Low readings indicate little free substance, high ones much free substance.

Bounds are passed on as bounds.

The results in this text go back to ChEMBL document CHEMBL1154682, “Discovery of novel benzoxazinones as potent and orally active long chain fatty acid elongase 6 inhibitors” (J Med Chem, 2009).

For series [1], the target named is T1, Very long chain fatty acid elongase 6 (Homo sapiens, UniProt Q9H5J4).
T1 sequence (Q9H5J4 whole entry): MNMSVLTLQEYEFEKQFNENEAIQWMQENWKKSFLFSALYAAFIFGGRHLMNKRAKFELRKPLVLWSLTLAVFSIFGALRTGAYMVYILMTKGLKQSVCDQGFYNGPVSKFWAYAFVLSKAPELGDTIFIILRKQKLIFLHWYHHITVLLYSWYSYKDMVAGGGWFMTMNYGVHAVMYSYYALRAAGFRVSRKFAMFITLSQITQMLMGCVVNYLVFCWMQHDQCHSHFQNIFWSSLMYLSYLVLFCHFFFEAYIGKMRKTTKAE
In words: Inhibition of human ELOVL6 expressed in Pichia pastoris using palmitoyl-CoA by long chain fatty acyl-CoA elongation assay. In a few lines: (§1)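 Microsomes (3 μg) from Pichia pastoris SMD1168 expressing FLAG-tagged human or mouse ELOVL6 were incubated 1 h at 37 °C in 100 mM potassium phosphate pH 6.5 with 40 μM palmitoyl-CoA, 20 μM malonyl-CoA plus [14C]-malonyl-CoA, 500 μM NADPH, 200 μM BSA and 1 μM rotenone. DMSO was 1.0% final. After HCl hydrolysis, filter-retained 14C was counted. IC50 came from nonlinear regression on % of control.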

For series [2], the target named is T2, Very long chain fatty acid elongase 6 (Mus musculus, UniProt Q920L5).
T2 sequence (Q920L5 whole entry): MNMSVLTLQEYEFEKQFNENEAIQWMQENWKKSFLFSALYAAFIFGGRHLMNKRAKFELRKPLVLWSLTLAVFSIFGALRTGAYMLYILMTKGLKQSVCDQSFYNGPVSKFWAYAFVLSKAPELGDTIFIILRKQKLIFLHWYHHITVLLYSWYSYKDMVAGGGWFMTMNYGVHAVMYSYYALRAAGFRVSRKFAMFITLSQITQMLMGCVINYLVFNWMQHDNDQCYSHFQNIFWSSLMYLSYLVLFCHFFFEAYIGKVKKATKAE
The series can be described thus: Inhibition of mouse ELOVL6 expressed in Pichia pastoris using palmitoyl-CoA by long chain fatty acyl-CoA elongation assay. In short, it runs like this: as §1

Series [3] addresses T2, Very long chain fatty acid elongase 6. In words: Inhibition of ELOVL6 in mouse H2.35 cells assessed as elongation index. The class given is cell-based. In short, it runs like this: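 Subconfluent mouse hepatoma H2.35 cells were kept at 33 °C in DMEM with 200 nM dexamethasone and 4% FBS. Lipids were hydrolysed in NaOH at 70 °C, and fatty acids extracted and quantified by radio-HPLC. Elongation index = (C18:0 + C18:1) / (C16:0 + C16:1).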

Series [4] in a line: Unbound fraction in C57BL/6N mouse plasma. The series is classed as ADME, cell-free. In a few lines: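 Equilibrium dialysis was run with C57BL/6N mouse plasma adjusted to pH 7.4 and spiked with 1 μM compound, dialysed against PBS for 6 h at 37 °C. Both sides were analysed by LC-MS/MS. Unbound fraction = Cf/Cp × 100. Mean of n = 3.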

Take `O=C(Nc1ccc(F)cc1)OCC1(C(F)(F)F)OC(=O)Nc2ccc(Cl)cc21` (stereo not given): half-maximal inhibition in series [1] (IC50) required 142 nM.
Regarding `O=C(Nc1ccc(F)cc1)OCC1(c2ccccc2)OC(=O)Nc2ccc(Cl)cc21` (stereo not given), in series [1], the 50% inhibitory concentration (IC50) is more than 10000 nM.
With `O=C1Nc2ccc(-n3cccn3)cc2C(CNC(=O)c2ccc(F)cc2)(C(F)(F)F)O1` (single isomer, unassigned; (+)), the values for the IC50 in series [2] and in series [3] were 29 nM and 58 nM, respectively.
On to `O=C(NCC1(C(F)(F)F)OC(=O)Nc2ccc(Cl)cc21)Nc1ccc(F)cc1` (single isomer, unassigned; (-)), for which the IC50 amounted to 31 nM in series [2] and 377 nM in series [3]. Moreover, the unbound share (fraction unbound) in series [4] amounted to 0.005.
On to `CCC1(COC(=O)Nc2ccc(F)cc2)OC(=O)Nc2ccc(Cl)cc21` (stereo not given), for which, in series [1], inhibition was half-maximal at 2260 nM (IC50).
Still for that read-out and setting: the result for `CC(C)C1(COC(=O)Nc2ccc(F)cc2)OC(=O)Nc2ccc(Cl)cc21` (stereo not given) reads 5030 nM.
Turning to `O=C1Nc2ccc(Cl)cc2C(CNC(=O)c2ccc(F)cc2)(C(F)(F)F)O1` (stereo not given), in series [4], the free fraction (fraction unbound) was 0.053.
